In ChEMBL document CHEMBL3585334, “α- and β-Santalols Directly Interact with Tubulin and Cause Mitotic Arrest and Cytotoxicity in Oral Cancer Cells” (2015):
Activity calls are given as the source filed them. The rule behind the calls is not given here.

Tests used:
[1] = Growth inhibition of human HSC3 cells after 48 hrs by sulforhodamine B assay; assay type: functional; conditions: HSC-3, 48 h; for CC50: read-out: LC50 (the source's name)
Outline: (§1)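 Cells grown in DMEM with 10% FBS and 50 μg/mL gentamicin. They were exposed for 48 h to at least six concentrations, and the SRB assay was the read-out. GI50 was taken from log concentration–response curves of 3–9 independent experiments, each run in triplicate. Values are ± SEM.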

[2] = Growth inhibition of human CAL27 cells after 48 hrs by sulforhodamine B assay; assay type: functional; conditions: CAL-27, 48 h; outline: as §1
SCC-4 [3] = assay: Induction of mitotic arrest in human SCC4 cells assessed as punctuate and numerous spindles at 55.6 uM after 18 hrs by immunofluorescence microscopy; assay type: functional, cell-based
[4] = Growth inhibition of human SCC25 cells after 48 hrs by sulforhodamine B assay; assay type: functional; conditions: SCC-25, 48 h; for CC50: read-out: LC50 (the source's name); outline: as §1
SCC-4 [5] = assay: Induction of cell cycle arrest in human SCC4 cells assessed as cells accumulation at G2/M phase at 4 times of LC50 concentration after 18 hrs by propidium iodide-staining based flow cytometry; assay type: functional
Outline: (§2)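 SCC-4 cells treated for 18 h with DMSO vehicle, 15 nM paclitaxel, or 1×, 2×, 3× or 4× LC50. Cells were stained with propidium iodide and cell-cycle distribution was read by flow cytometry. Three independent experiments.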

SCC-4 [6] = assay: Induction of mitotic arrest in human SCC4 cells assessed as increase number of cells with a rounded morphology at 55.6 uM after 18 hrs by immunofluorescence microscopy; assay type: functional, cell-based
SCC-4 [7] = assay: Induction of cell cycle arrest in human SCC4 cells assessed as cells accumulation at G2/M phase after 18 hrs by propidium iodide-staining based flow cytometry; assay type: functional; outline: as §2
[8] = Growth inhibition of human SCC9 cells after 48 hrs by sulforhodamine B assay; assay type: functional; conditions: SCC-9, 48 h; for CC50: read-out: LC50 (the source's name); outline: as §1
Tubulin (Sus scrofa) [9] = molecular target: T1, Tubulin (Sus scrofa) (UniProt P02554+P02550); assay: Inhibition of porcine brain tubulin polymerization
Tubulin (Sus scrofa) [10] = molecular target: T1, Tubulin (Sus scrofa); assay: Binding affinity to porcine brain tubulin relative to colchicine
Outline: (§3)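 Displacement of colchicine or vinblastine from purified tubulin, with the santalol at up to 7000-fold excess over the reference drug.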

[11] = Growth inhibition of human SCC4 cells after 48 hrs by sulforhodamine B assay; assay type: functional; conditions: SCC-4, 48 h; for CC50: read-out: LC50 (the source's name); outline: as §1
[12] = Growth inhibition of human HSC2 cells after 48 hrs by sulforhodamine B assay; assay type: functional; conditions: HSC-2, 48 h; for CC50: read-out: LC50 (the source's name); outline: as §1
Tubulin (Sus scrofa) [13] = molecular target: T1, Tubulin (Sus scrofa); assay: Inhibition of porcine brain tubulin polymerization at 50 uM
Tubulin (Sus scrofa) [14] = molecular target: T1, Tubulin (Sus scrofa); assay: Binding affinity to porcine brain tubulin relative to vinblastine; outline: as §3
HN5 = assay: Growth inhibition of human HN5 cells after 48 hrs by sulforhodamine B assay; assay type: functional; conditions: HN5, 48 h; outline: as §1
SCC-4 [15] = assay: Induction of mitotic arrest in human SCC4 cells assessed as large multipolar spindles at 61.2 uM after 18 hrs by immunofluorescence microscopy; assay type: functional, cell-based
SCC-4 [16] = assay: Induction of cell cycle arrest in human SCC4 cells assessed as cells accumulation at G2/M phase at 3 times of LC50 concentration after 18 hrs by propidium iodide-staining based flow cytometry; assay type: functional; outline: as §2
SCC-4 [17] = assay: Induction of mitotic arrest in human SCC4 cells assessed as increase number of cells with a rounded morphology at 61.2 uM after 18 hrs by immunofluorescence microscopy; assay type: functional, cell-based

T1 sequence (P02550 whole entry, looked up): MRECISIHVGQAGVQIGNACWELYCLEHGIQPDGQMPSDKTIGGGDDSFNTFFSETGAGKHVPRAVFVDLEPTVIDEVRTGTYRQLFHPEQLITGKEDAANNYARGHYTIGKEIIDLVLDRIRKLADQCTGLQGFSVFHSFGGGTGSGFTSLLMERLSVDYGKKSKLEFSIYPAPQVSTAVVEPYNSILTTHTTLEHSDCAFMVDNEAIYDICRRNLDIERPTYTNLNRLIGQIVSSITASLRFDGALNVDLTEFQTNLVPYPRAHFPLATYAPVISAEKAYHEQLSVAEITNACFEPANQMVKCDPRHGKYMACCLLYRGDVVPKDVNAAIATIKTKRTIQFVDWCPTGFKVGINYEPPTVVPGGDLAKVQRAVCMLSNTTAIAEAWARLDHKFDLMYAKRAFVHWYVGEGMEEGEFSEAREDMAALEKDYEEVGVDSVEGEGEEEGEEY
T1 sequence (P02554 whole entry, looked up): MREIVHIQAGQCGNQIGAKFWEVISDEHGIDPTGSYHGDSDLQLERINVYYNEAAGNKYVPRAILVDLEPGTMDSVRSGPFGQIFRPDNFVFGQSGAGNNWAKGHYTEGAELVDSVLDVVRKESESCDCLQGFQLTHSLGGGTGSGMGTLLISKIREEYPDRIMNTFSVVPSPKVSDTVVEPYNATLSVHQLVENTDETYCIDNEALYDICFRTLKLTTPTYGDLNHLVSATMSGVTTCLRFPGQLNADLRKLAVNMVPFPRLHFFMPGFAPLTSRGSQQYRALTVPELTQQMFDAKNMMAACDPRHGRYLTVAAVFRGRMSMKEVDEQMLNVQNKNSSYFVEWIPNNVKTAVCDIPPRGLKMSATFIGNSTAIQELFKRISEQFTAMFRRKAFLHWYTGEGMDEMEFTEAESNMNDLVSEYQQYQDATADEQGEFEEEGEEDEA

Compound | GI50 [1] [µM] | TGI [1] [µM] | CC50 [1] [µM] | GI50 [2] [µM] | TGI [2] [µM] | GI50 [4] [µM] | TGI [4] [µM] | CC50 [4] [µM] | Activity (SCC-4 [5]) | Activity (SCC-4 [7]) | GI50 [8] [µM] | TGI [8] [µM] | CC50 [8] [µM] | fold change (FC) (Tubulin (Sus scrofa) [10]) | GI50 [11] [µM] | TGI [11] [µM] | CC50 [11] [µM] | GI50 [12] [µM] | TGI [12] [µM] | CC50 [12] [µM] | also measured
C/C(=C/CC[C@]1(C)C2C[C@@H]3[C@H](C2)C31C)CO | 3.9 | 5.4 | 7.7 | 5.5 | 7.6 | 3.5 | 6 | 11.6 | Active | Dose-dependent effect | 3.4 | 5.3 | 9 | > 7000 | 4.5 | 7.7 | 14 | 4.6 | 9.2 | 10.8 | LC50 [2]: 11 µM; Activity (SCC-4 [3]): Active; Activity (SCC-4 [6]): Active; inhibition (Tubulin (Sus scrofa) [9]): Dose-dependent effect; inhibition (Tubulin (Sus scrofa) [13]): Active; fold change (FC) (Tubulin (Sus scrofa) [14]): > 7000; GI50 (HN5): 5.3 µM; LC50 (HN5): 12.2 µM; TGI (HN5): 8.2 µM
C=C1[C@@H]2CC[C@@H](C2)[C@@]1(C)CC/C=C(/C)CO | 4.4 | 6.1 | 9.1 | 5.7 | 8.4 | 4.2 | 6.3 | 11.1 | Active | Dose-dependent effect | 4.2 | 6.8 | 14.5 | > 7000 | 5.8 | 10 | 14.3 | 7.3 | 9.4 | 11.9 | Activity (SCC-4 [15]): Active; Activity (SCC-4 [16]): Active; inhibition (Tubulin (Sus scrofa) [13]): Active; fold change (FC) (Tubulin (Sus scrofa) [14]): > 7000; Activity (SCC-4 [17]): Active; GI50 (HN5): 6.3 µM; TGI (HN5): 9.6 µM
